From ChEMBL document CHEMBL4130552, “Design, synthesis and biological evaluation of novel benzimidazole amidines as potent multi-target inhibitors for the treatment of non-small cell lung cancer” (Eur J Med Chem, 2018)
Active and inactive are the calls of the source. No cut-off for these calls is given here.

Experiments:
MAP kinase p38 [1] = target: T1, MAP kinase p38 (Homo sapiens, UniProt O15264+Q15759+Q16539+P53778); test: Inhibition of MAPK p38 (unknown origin); assay type: protein assay
A549 [2] = test: Antiproliferative activity against human A549 cells after 72 hrs by MTT assay; assay type: functional, cell-based; conditions: A549, 72 h
Summary of the method: (§1)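 Cells seeded at 5000/well on day 0 in medium with 10% FBS, 2 mM L-glutamine, penicillin/streptomycin, 37 °C, 5% CO2. Compounds added at five 10-fold dilutions with DMSO ≤0.1%, then 72 h exposure. MTT absorbance converted to percentage growth versus untreated wells. IC50 by linear regression between bracketing concentrations. Quadruplicate points, three independent experiments.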

SW-620 = test: Antiproliferative activity against human SW620 cells after 72 hrs by MTT assay; assay type: functional, cell-based; conditions: SW-620, 72 h; summary of the method: as §1
CFPAC-1 = test: Antiproliferative activity against human CFPAC-1 cells after 72 hrs by MTT assay; assay type: functional, cell-based; conditions: CFPAC-1, 72 h; summary of the method: as §1
WI-38 = test: Antiproliferative activity against human WI38 cells after 72 hrs by MTT assay; assay type: cell-based; conditions: WI-38, 72 h; summary of the method: as §1
HeLa = test: Antiproliferative activity against human HeLa cells after 72 hrs by MTT assay; assay type: functional, cell-based; summary of the method: as §1
MAP kinase p38 [3] = target: T1, MAP kinase p38; test: Inhibition of p38 phosphorylation at Thr180/Tyr182 residues in human A549 cells at 2 times antiproliferative IC50 after 48 hrs by Western blot method; assay type: cell-based
Summary of the method: (§2)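 Lysis in RIPA buffer (20 mM Tris-HCl pH 7.5, 150 mM NaCl, EDTA, EGTA, 1% NP-40, 1% deoxycholate, protease inhibitors). Blocking 1 h in 4% BSA/TBST, primary antibody overnight at 4 °C, HRP secondary 1 h, chemiluminescence. Densitometry normalised to alpha-tubulin; two independent experiments.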

[4] = target: Cellular tumor antigen p53 (Homo sapiens) (UniProt P04637); test: Inhibition of p53 phosphorylation at Ser-15 residue in human A549 cells at 2 times antiproliferative IC50 after 48 hrs by Western blot method; assay type: cell-based; summary of the method: as §2
A549 [5] = test: Induction of apoptosis in human A549 cells assessed as viable cells at 2 times antiproliferative IC50 after 48 hrs by Annexin V-FITC/propidium iodide staining based fluorescence microscopic method (reference value: 99.48%); assay type: functional
A549 [6] = test: Downregulation of PDE5 protein expression in human A549 cells at 2 times antiproliferative IC50 after 48 hrs by Western blot method; assay type: functional, cell-based; summary of the method: as §2
A549 [7] = test: Induction of apoptosis in human A549 cells assessed as early apoptotic cells at 2 times antiproliferative IC50 after 48 hrs by Annexin V-FITC/propidium iodide staining based fluorescence microscopic method (reference value: 0.52%); assay type: functional
A549 [8] = test: Induction of apoptosis in human A549 cells assessed as late apoptotic cells at 2 times antiproliferative IC50 after 48 hrs by Annexin V-FITC/propidium iodide staining based fluorescence microscopic method (reference value: 0%); assay type: functional
A549 [9] = test: Downregulation of CDK9/CyclinT1 protein expression in human A549 cells at 2 times antiproliferative IC50 after 48 hrs by Western blot method; assay type: functional, cell-based; summary of the method: as §2
A549 [10] = test: Downregulation of TGM2 protein expression in human A549 cells at 2 times antiproliferative IC50 after 48 hrs by Western blot method; assay type: functional, cell-based; summary of the method: as §2
A549 [11] = test: Induction of apoptosis in human A549 cells assessed as necrotic cells at 2 times antiproliferative IC50 after 48 hrs by Annexin V-FITC/propidium iodide staining based fluorescence microscopic method (reference value: 0%); assay type: functional

Cellular tumor antigen p53 (Homo sapiens), sequence (P04637 whole entry, looked up): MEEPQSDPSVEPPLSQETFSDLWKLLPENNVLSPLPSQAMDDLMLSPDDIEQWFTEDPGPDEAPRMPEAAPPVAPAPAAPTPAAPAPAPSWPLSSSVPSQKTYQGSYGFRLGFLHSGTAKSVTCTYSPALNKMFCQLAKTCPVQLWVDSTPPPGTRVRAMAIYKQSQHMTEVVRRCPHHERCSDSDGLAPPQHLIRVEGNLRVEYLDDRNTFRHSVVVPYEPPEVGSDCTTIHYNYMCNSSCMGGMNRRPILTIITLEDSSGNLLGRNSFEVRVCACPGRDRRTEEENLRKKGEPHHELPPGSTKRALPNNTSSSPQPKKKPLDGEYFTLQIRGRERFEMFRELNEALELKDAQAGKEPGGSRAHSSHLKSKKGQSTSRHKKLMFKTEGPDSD

SMILES	IC50 (A549 [2])	IC50 (SW-620)	IC50 (CFPAC-1)	IC50 (WI-38)	IC50 (HeLa)	also measured
Brc1ccc(-c2c[nH]c([C@@H]3Cc4ccccc4CN3)n2)cc1						IC50 (MAP kinase p38 [1]): 1.9 µM
CC(C)NC(=N)c1ccc2[nH]c(-c3ccc(OCc4cn(-c5ccc(I)cc5)nn4)cc3)nc2c1	0.08 µM	0.69 µM	5.13 µM	0.2 µM	0.51 µM	
Ic1ccc(-n2cc(COc3ccc(-c4nc5cc(C6=NCCN6)ccc5[nH]4)cc3)nn2)cc1	> 100 µM	0.37 µM	0.86 µM	0.22 µM	0.42 µM	
CC(C)NC(=N)c1ccc2[nH]c(-c3cn(-c4ccc(Cl)cc4)nn3)nc2c1	27.1 µM	32.5 µM	16 µM	6.85 µM	0.85 µM	
Cl.c1ccc(Cn2cc(COc3ccc(-c4nc5cc(C6=NCCN6)ccc5[nH]4)cc3)nn2)cc1	0.07 µM	28.1 µM	29.2 µM	6.89 µM	6.67 µM	inhibition (MAP kinase p38 [3]): Active; inhibition [4]: Active; Activity (A549 [5]): 49.71%; Activity (A549 [6]): Active; Activity (A549 [7]): 27.49%; Activity (A549 [8]): 16.37%; Activity (A549 [9]): Active; Activity (A549 [10]): Active; Activity (A549 [11]): 6.43%
N=C(N)c1ccc2[nH]c(-c3ccc(OCc4cn(-c5ccc(F)cc5)nn4)cc3)nc2c1	81 µM	37.9 µM	> 100 µM	0.7 µM	7.39 µM	
CC(C)NC(=N)c1ccc2[nH]c(CCc3cn(-c4ccc(Cl)cc4)nn3)nc2c1	33.4 µM	56.8 µM	36.1 µM	3.71 µM	3.11 µM	
Cc1ccc(-n2nc(C(C)(C)C)cc2NC(=O)Nc2nc(CCOCc3ccncc3)cs2)cc1						IC50 (MAP kinase p38 [1]): 0.586 µM
CC(C)NC(=N)c1ccc2[nH]c(-c3ccc(OCc4cn(-c5ccc(F)cc5)nn4)cc3)nc2c1	8.37 µM	37.9 µM	0.71 µM	0.66 µM	0.59 µM	
CC(C)NC(=N)c1ccc2[nH]c(-c3ccc(OCc4cn(-c5ccc(C(F)(F)F)cc5)nn4)cc3)nc2c1	85.8 µM	50.1 µM	> 100 µM	0.32 µM	13.7 µM	
CC(C)NC(=N)c1ccc2[nH]c(-c3ccc(OCc4cn(-c5ccccc5)nn4)cc3)nc2c1	> 100 µM	62.1 µM	> 100 µM	0.99 µM	16.6 µM	
Clc1ccc(-n2cc(COc3ccc(-c4nc5ccccc5[nH]4)cc3)nn2)cc1	7.96 µM	99.3 µM	> 100 µM	1.11 µM	> 100 µM	
N=C(N)c1ccc2[nH]c(-c3ccc(OCc4cn(Cc5ccccc5)nn4)cc3)nc2c1	9.47 µM	30.9 µM	34.4 µM	0.89 µM	13.7 µM	
N=C(N)c1ccc2[nH]c(-c3ccc(OCc4cn(-c5ccccc5)nn4)cc3)nc2c1	53.3 µM	31.5 µM	29.9 µM	8.08 µM	18.8 µM	
